Laboratory results: BindingDB's records for doi:10.1021/jm00017a020 (Sandoz Pharma, 1995)

Biological target: T1, Interleukin-2 (Mus musculus, UniProt P04351)
T1 sequence (P04351 whole entry): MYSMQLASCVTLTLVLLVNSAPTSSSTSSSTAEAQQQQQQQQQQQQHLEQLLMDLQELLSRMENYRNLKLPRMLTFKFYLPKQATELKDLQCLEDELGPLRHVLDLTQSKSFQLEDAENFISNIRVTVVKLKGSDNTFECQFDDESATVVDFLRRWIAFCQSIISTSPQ
Assay: The compound was evaluated in vitro for the immunosuppressive activity in interleukin-2 by interleukin-2 reporter gene assay (IL2-RGA)
How it was run: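 Cellular immunosuppression read in the mouse mixed lymphocyte reaction or the interleukin-2 reporter gene assay. The IC50 in nM is the mean of three independent experiments.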

SMILES	IC50
C/C=C/C[C@@H](C)[C@@H](O)[C@H]1C(=O)N[C@@H](CCC)C(=O)N(C)CC(=O)N(C)[C@@H](CC(C)C)C(=O)N[C@@H](C(C)C)C(=O)N(C)[C@@H](CC(C)C)C(=O)N[C@@H](C)C(=O)N[C@H](C)C(=O)N(C)[C@@H](CC(C)C)C(=O)N(C)[C@@H](CC(C)C)C(=O)N(C)[C@@H](C(C)C)C(=O)N1C [GECLOSPORIN]	13 nM
C/C=C/C[C@@H](C)[C@@H](O)[C@@H]1C(=O)N[C@H](CCCO)C(=O)N(C)CC(=O)N(C)[C@H](CC(C)C)C(=O)N[C@H](C(C)C)C(=O)N(C)[C@H](CC(C)C)C(=O)N[C@H](C)C(=O)N[C@@H](C)C(=O)N(C)[C@H](CC(C)C)C(=O)N(C)[C@H](CC(C)C)C(=O)N(C)[C@H](C(C)C)C(=O)N1C [33-(1-Hydroxy-2-methyl-hex-4-enyl)-30-(3-hydroxy-propyl)-6,9,18,24-tetraisobutyl-3,21-diisopropyl-1,4,7,10,12,15,19,25,28-nonamethyl-1,4,7,10,13,16,19,22,25,28,31undecaaza-cyclotritriacontan-2,5,8,11,14,17,20,23,26,29,32-undecaone]	70 nM
